Reference: ChEMBL document CHEMBL5724801, “EUbOPEN Chemogenomics Library - Multiplex” (2024)
Several values for one entry are separate records, joined by “and”; a condition that tells them apart may be missing. Identical values can stand only once.

Legend:
U2OS = assay: Multiplex assay against U2OS; type: toxicity, cell-based; settings: human
How it was run: (§1)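 Values for tubulin, mitochondrial-mass and membrane-permeability phenotypes are per cents of cells with healthy nuclei. These cells were identified by CellPathfinder machine-learning gating of live cells that had been stained at seeding with Hoechst33342, BioTracker Green Microtubule Cytoskeleton Dye, MitoTracker Red and Annexin V Alexa Fluor 680 and imaged on a CQ1 microscope at 37°C and 5% CO2 after compound addition. The gating first set Hoechst high-intensity objects apart from normal cells, then split normal cells into healthy, pyknosed or fragmented nuclei, and pyknosed cells into mitotic or apoptotic.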

HEK-293T = assay: Multiplex assay against HEK293T; type: toxicity, cell-based; settings: human; how it was run: as §1
[1] = 24 h, 10 µM, compound concentration 10 uM
[2] = 48 h, 1 µM, compound concentration 1 uM
[3] = 48 h, 10 µM, compound concentration 10 uM
[4] = 12 h, 1 µM, compound concentration 1 uM
[5] = 12 h, 10 µM, compound concentration 10 uM
[6] = 24 h, 1 µM, compound concentration 1 uM

## CN1CCN(c2ccc(Nc3c4ccccc4nc4ccccc34)cc2)CC1.Cl.Cl.O
U2OS; [1]
  Population Fragmented Nuclei (%): 46% and 69%
  Population Healthy Nuclei (%): 42% and 23%
  Population Hoechst High Intensity Objects (%): 4% and 10%
  Population Membrane Permeable-Phenotype (%): 85% and 96%
  Population Mitochondria Different-Phenotype (%): 96% and 100%
  Population Mitotic Cells (%): 0% and 10%
  Population Normal (%): 95% and 89%
  Population Pyknosed Nuclei (%): 11% and 7%
  Population Tubulin-Different-Phenotype (%): 90% and 100%
  Total Cell Count: 205 and 148
U2OS; [2]
  Population Apoptotic (%): 87% and 100%
  Population Fragmented Nuclei (%): 36% and 40%
  Population Healthy Nuclei (%): 52% and 47%
  Population Hoechst High Intensity Objects (%): 4% and 5%
  Population Mitochondria Different-Phenotype (%): 4% and 7%
  Population Mitotic Cells (%): 12% and 0%
  Population Normal (%): 95% and 94%
  Population Pyknosed Nuclei (%): 10% and 12%
  Population Tubulin-Different-Phenotype (%): 3% and 9%
  Total Cell Count: 231 and 147
U2OS; [3]
  Population Apoptotic (%): 96% and 100%
  Population Fragmented Nuclei (%): 53% and 76%
  Population Healthy Nuclei (%): 30% and 19%
  Population Hoechst High Intensity Objects (%): 18% and 15%
  Population Membrane Permeable-Phenotype (%): 91% and 100%
  Population Mitochondria Different-Phenotype (%): 90% and 96%
  Population Mitotic Cells (%): 3% and 0%
  Population Normal (%): 81% and 84%
  Population Tubulin-Different-Phenotype (%): 93% and 100%
  Total Cell Count: 243 and 173
HEK-293T; [4]
  Population Apoptotic (%): 42% and 55%
  Population Fragmented Nuclei (%): 7% and 4%
  Population Healthy Nuclei (%): 81% and 90%
  Population Hoechst High Intensity Objects (%): 3% and 1%
  Population Membrane Permeable-Phenotype (%): 0%
  Population Mitochondria Different-Phenotype (%): 50% and 59%
  Population Mitotic Cells (%): 57% and 45%
  Population Normal (%): 96% and 98%
  Population Pyknosed Nuclei (%): 11% and 5%
  Population Tubulin-Different-Phenotype (%): 28% and 20%
  Total Cell Count: 411 and 364
HEK-293T; [5]
  Population Apoptotic (%): 100%
  Population Fragmented Nuclei (%): 24% and 40%
  Population Healthy Nuclei (%): 74% and 58%
  Population Hoechst High Intensity Objects (%): 1% and 0%
  Population Membrane Permeable-Phenotype (%): 0%
  Population Mitochondria Different-Phenotype (%): 99% and 100%
  Population Mitotic Cells (%): 0%
  Population Normal (%): 98% and 99%
  Population Pyknosed Nuclei (%): 1%
  Population Tubulin-Different-Phenotype (%): 97% and 92%
  Total Cell Count: 234 and 194
HEK-293T; [6]
  Population Apoptotic (%): 42% and 46%
  Population Fragmented Nuclei (%): 9%
  Population Healthy Nuclei (%): 84% and 86%
  Population Hoechst High Intensity Objects (%): 2% and 0%
  Population Membrane Permeable-Phenotype (%): 0%
  Population Mitochondria Different-Phenotype (%): 40% and 44%
  Population Mitotic Cells (%): 57% and 53%
  Population Normal (%): 97% and 99%
  Population Pyknosed Nuclei (%): 5% and 4%
  Population Tubulin-Different-Phenotype (%): 14% and 12%
  Total Cell Count: 455 and 362
HEK-293T; [1]
  Population Apoptotic (%): 100%
  Population Fragmented Nuclei (%): 28% and 45%
  Population Healthy Nuclei (%): 69% and 53%
  Population Hoechst High Intensity Objects (%): 2% and 0%
  Population Membrane Permeable-Phenotype (%): 0%
  Population Mitochondria Different-Phenotype (%): 100%
  Population Mitotic Cells (%): 0%
  Population Normal (%): 97% and 99%
  Population Pyknosed Nuclei (%): 2% and 0%
  Population Tubulin-Different-Phenotype (%): 92% and 91%
  Total Cell Count: 247 and 206
HEK-293T; [2]
  Population Apoptotic (%): 45% and 60%
  Population Fragmented Nuclei (%): 11% and 10%
  Population Healthy Nuclei (%): 82% and 85%
  Population Hoechst High Intensity Objects (%): 3% and 1%
  Population Membrane Permeable-Phenotype (%): 0%
  Population Mitochondria Different-Phenotype (%): 30% and 36%
  Population Mitotic Cells (%): 54% and 40%
  Population Normal (%): 96% and 98%
  Population Pyknosed Nuclei (%): 6% and 3%
  Population Tubulin-Different-Phenotype (%): 16% and 12%
  Total Cell Count: 581 and 411
HEK-293T; [3]
  Population Apoptotic (%): 100% and 66%
  Population Fragmented Nuclei (%): 34% and 52%
  Population Healthy Nuclei (%): 56% and 46%
  Population Hoechst High Intensity Objects (%): 11% and 5%
  Population Membrane Permeable-Phenotype (%): 0%
  Population Mitochondria Different-Phenotype (%): 100% and 99%
  Population Normal (%): 88% and 94%
  Population Pyknosed Nuclei (%): 9% and 1%
  Population Tubulin-Different-Phenotype (%): 88% and 89%
  Total Cell Count: 318 and 272
